Article PMC8969127 (Molecular Pharmacology, 2022)
Entries after “also recorded” stand apart in the source; their conditions may differ. Like-named read-outs stand apart in the source and are kept apart here.

Legend:
CatSper [1] = molecular target: T1, CatSper (Homo sapiens, UniProt Q7RTX7+Q86XQ3+Q8NEC5+Q96P56); settings: read-out: EC50, rapid-mixing calcium fluorimetry; ref Strunker et al., 2011; cited from earlier work
CatSper [2] = molecular target: T1, CatSper; assay: Human sperm calcium influx assay, activation; assay type: cell-based; settings: for Emax: read-out: Emax, %, Steroid Alone; for effect on [Ca2+]i as activator: concentrations up to 10 µM
Summary of the method: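 Semen from healthy donors was liquefied at 37 °C, washed twice in low pH/low K+ buffer (pH 6.7, 0.2 mM CaCl2), then loaded with 10 µM Fluo-4-AM plus 1 mM probenecid, 30 min, room temperature, dark. On FLIPR, buffer was added first, then openers 2 min later. Fluorescence was read for 7 min at 2-s intervals. EC50 came from 8-point, 3-fold dilutions in duplicate, peak height, four-parameter fit. Emax is relative to 3 µM progesterone. Activators were retested with 30 µM mibefradil.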

CatSper [3] = molecular target: T1, CatSper; settings: read-out: EC50, patch-clamp electrophysiology; ref Lishko et al., 2011; cited from earlier work
CatSper [4] = molecular target: T1, CatSper; assay type: cell-based; settings: for IC50: human sperm
human sperm = assay: Computer-assisted sperm analysis; assay type: cell-based; settings: CASA, human sperm, up to 30 µM
Summary of the method: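 Donor semen was liquefied ≥40 min at 37 °C, then swim-up in HAM's F10 for 1 h at 37 °C, 5% CO2. Cells were adjusted to 10x10^6/mL and capacitated in HAM's F10 with 5% BSA and 15 mM NaHCO3 at 37 °C, 5% CO2, with test compound or DMSO. HAM was induced with 100 nM progesterone or 100 nM PGE1. CASA at 37 °C used ≥10 fields, ≥200 cells. Motility classes came from VAP/VSL/VCL-derived LIN and STR, normalized to vehicle controls, ≥3 experiments.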

CatSper [5] = molecular target: T1, CatSper; assay: Activator concentration-response curves in the presence of increasing inhibitor; assay type: cell-based
Summary of the method: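 Washed human donor sperm in low pH/low K+ buffer (pH 6.7) were loaded with 10 µM Fluo-4-AM plus 1 mM probenecid, 30 min, room temperature, dark. FLIPR read: ex 470–495/em 515–575 nm. Activator concentration-response curves were run with increasing concentrations of competitive antagonist, added 2 min before the activator. Activator EC50 values were taken from maximal peak height (four-parameter fit). pKB came from Schild regression.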

[6] = pEC50, calcium influx, Steroid Alone, human sperm, mean ±SD
[7] = KB, Leff-Dougall analysis, averaged across the activators, PROG, PGE1 and l-sirenin
[8] = Leff-Dougall pKB, opener PGE1, from IC50, mean ± SD
[9] = Leff-Dougall pKB, opener PROG, from IC50, mean ± SD
[10] = Leff-Dougall pKB, opener l-Sirenin, from IC50, mean ± SD
[11] = pIC50, inhibition of PGE1-induced calcium influx, opener 10 nM PGE1 (EC80), mean ±SD
[12] = pIC50, inhibition of l-sirenin-induced calcium influx, opener 3 µM l-sirenin (EC80), mean ±SD
[13] = Schild pKB, opener PGE1, mean ± standard error
[14] = Schild pKB, opener PROG, mean ± standard error
[15] = Schild pKB, opener l-Sirenin, mean ± standard error
[16] = average pKB, Schild analysis, averaged across the activators, PROG, PGE1 and l-sirenin, mean ±SD

| EC50 (CatSper [2]; [6]) | Emax (CatSper [2]) | Kb (CatSper [4]; [7]) | Kb (CatSper [4]; [8]) | Kb (CatSper [4]; [9]) | Kb (CatSper [4]; [10]) | IC50 (CatSper [4]; [11]) | IC50 (CatSper [4]; [12]) | Kb (CatSper [5]; [13]) | Kb (CatSper [5]; [14]) | Kb (CatSper [5]; [15]) | Kb (CatSper [5]; [16]) | SMILES | effect on total and progressive sperm motility (human sperm) | effect on [Ca2+]i as activator (CatSper [2]) | also measured |
| --- | --- | --- | --- | --- | --- | --- | --- | --- | --- | --- | --- | --- | --- | --- | --- |
| 0.00372 µM | 111% |  |  |  |  |  |  |  |  |  |  | CC(=O)[C@H]1CC[C@H]2[C@@H]3CCC4=CC(=O)CC[C@]4(C)[C@H]3CC[C@]12C [compound 1, progesterone] |  |  | EC50 (CatSper [1]): 0.042 µM; EC50 (CatSper [2]; EC50, increase of [Ca2+]i in human sperm): 0.0037 µM; time at which the calcium signal peaked (CatSper [2]; then decayed slowly for up to 300 seconds): ~100 s; EC50 (CatSper [3]): 0.0077 µM |
| > 10 µM | 17% | 1.6 µM | 1 µM | 0.692 µM | 6.31 µM | 9.77 µM | 6.17 µM | 4.17 µM | 0.646 µM | 6.03 µM | 2.51 µM | CC(=O)O[C@]1(C(C)=O)CC[C@H]2[C@@H]3C[C@H](C)C4=CC(=O)CC[C@]4(C)[C@H]3CC[C@@]21C [compound 4, medroxyprogesterone acetate] | reduced total and progressive motility at 30 µM but not at lower concentrations |  | Kb (CatSper [4]; mean pKB, Leff-Dougall analysis, averaged across the activators, PROG, PGE1 and l-sirenin, mean ±SD): 1.66 µM; effect on [Ca2+]i as activator (CatSper [2]; listed as MPA): little effect on [Ca^2+]i; also recorded: negligible activity |
|  |  | 5.1 µM | 6.03 µM | 3.47 µM | 6.46 µM | 57.5 µM | 61.7 µM | 724 µM | 4.17 µM | 15.1 µM | 36.3 µM | C[C@]12CCC(=O)C=C1CC[C@@H]1[C@@H]2[C@@H](O)C[C@]2(C=O)[C@@H](C(=O)CO)CC[C@@H]12 [compound 6, aldosterone] | no significant effect | did not increase [Ca^2+]i; also recorded: negligible activity |  |

| SMILES | EC50 (CatSper [2]; [6]) | Emax (CatSper [2]) | Kb (CatSper [4]; [7]) | Kb (CatSper [4]; [8]) | Kb (CatSper [4]; [9]) | Kb (CatSper [4]; [10]) | IC50 (CatSper [4]; [11]) | IC50 (CatSper [4]; [12]) | Kb (CatSper [5]; [13]) | Kb (CatSper [5]; [14]) | Kb (CatSper [5]; [15]) | Kb (CatSper [5]; [16]) | effect on total and progressive sperm motility (human sperm) | effect on [Ca2+]i as activator (CatSper [2]) | also measured |
| --- | --- | --- | --- | --- | --- | --- | --- | --- | --- | --- | --- | --- | --- | --- | --- |
| C#C[C@]1(O)CC[C@H]2[C@@H]3CCC4=CC(=O)CC[C@@H]4[C@H]3CC[C@@]21CC [compound 5, levonorgestrel] |  | 15% | 4.5 µM | 3.16 µM | 3.39 µM | 8.51 µM | 30.2 µM | 81.3 µM | 437 µM | 0.158 µM | 56.2 µM | 15.8 µM | no significant effect | negligible activity | EC50 (CatSper [2]): > 10 µM |
